Assay results from ChEMBL document CHEMBL1671784 (J Med Chem, 2011).
Active and inactive are the calls of the source.

Legend:
Rattus norvegicus [1] = assay: Antinociceptive activity in sc dosed Sprague-Dawley rat assessed as thermal-stimulus induced tail flick latency after 2 hrs; assay type: functional
Mu-type opioid receptor = Mu-type opioid receptor (Rattus norvegicus, UniProt P33535); assay: Displacement of [3H]DAMGO from mu opioid receptor in Sprague-Dawley rat brain membrane by liquid scintillation counting; assay type: cell membranes
Sequence of Mu-type opioid receptor (P33535 whole entry): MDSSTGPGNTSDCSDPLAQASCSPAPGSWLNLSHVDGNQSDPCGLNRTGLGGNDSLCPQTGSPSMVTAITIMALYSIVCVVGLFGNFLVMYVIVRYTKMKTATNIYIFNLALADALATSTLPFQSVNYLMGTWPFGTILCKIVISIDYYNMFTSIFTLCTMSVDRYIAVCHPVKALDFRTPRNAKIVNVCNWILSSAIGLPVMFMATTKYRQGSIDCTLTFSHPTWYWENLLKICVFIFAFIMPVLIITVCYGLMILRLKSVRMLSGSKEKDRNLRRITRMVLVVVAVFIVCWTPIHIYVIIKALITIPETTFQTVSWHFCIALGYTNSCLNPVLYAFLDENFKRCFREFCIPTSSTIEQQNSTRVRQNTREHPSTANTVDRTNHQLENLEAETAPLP

[2] = biological target: Kappa-type opioid receptor (Cavia porcellus, UniProt P41144); assay: Displacement of [3H][Ile5,6]deltorphin 2 from delta opioid receptor in Sprague-Dawley rat brain membrane by liquid scintillation counting; assay type: cell membranes
Sequence of Kappa-type opioid receptor (P41144 whole entry): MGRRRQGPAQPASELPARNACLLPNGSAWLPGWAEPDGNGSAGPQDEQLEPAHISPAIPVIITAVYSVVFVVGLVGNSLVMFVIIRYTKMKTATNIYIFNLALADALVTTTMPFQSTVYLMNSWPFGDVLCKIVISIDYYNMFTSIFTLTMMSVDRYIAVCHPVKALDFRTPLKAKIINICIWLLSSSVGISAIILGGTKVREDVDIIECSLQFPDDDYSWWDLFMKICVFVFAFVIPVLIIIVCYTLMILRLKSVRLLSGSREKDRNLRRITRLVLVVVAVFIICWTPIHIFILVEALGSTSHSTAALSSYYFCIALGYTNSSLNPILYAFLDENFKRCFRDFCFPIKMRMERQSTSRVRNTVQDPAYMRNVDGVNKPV

Rattus norvegicus [3] = assay: Antinociceptive activity in sc dosed Sprague-Dawley rat assessed as thermal-stimulus induced tail flick latency after 0.5 hrs; assay type: functional
Rattus norvegicus [4] = assay: Antinociceptive activity in sc dosed Sprague-Dawley rat assessed as thermal-stimulus induced tail flick latency relative to morphine; assay type: functional
Rattus norvegicus [5] = assay: Antinociceptive activity in sc dosed Sprague-Dawley rat assessed as thermal-stimulus induced tail flick latency after 1 hrs; assay type: functional
Rattus norvegicus [6] = assay: Antinociceptive activity in sc dosed Sprague-Dawley rat assessed as thermal-stimulus induced tail flick latency after 3 hrs; assay type: functional
[7] = Displacement of [3H]U69593 from kappa opioid receptor in guinea pig brain membrane by liquid scintillation counting; assay type: cell membranes, Cavia porcellus
Rattus norvegicus [8] = assay: Antinociceptive activity in Sprague-Dawley rat inflammatory model assessed as paw withdrawal latency at 170 nmol/kg, sc administered post carrageenan challenge; assay type: functional, organism-based
Procedure, shortened: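 Male Sprague-Dawley rats (250 g), unanesthetized; unilateral inflammation from 100 μL 1% carrageenan into the right hindpaw plantar surface. At 3 h post-carrageenan, compound given sc in 0.9% saline (100 μL); saline controls; 4–7 rats per group. Randall–Selitto paw pressure (blunt wedge piston, 48 g/s, 20 s cutoff) applied to the dorsal paw. Response is % change in withdrawal latency from the 3 h pre-drug value.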

Rattus norvegicus [9] = species: Rattus norvegicus; settings: Sprague-Dawley, at 426 nmol/kg
Rattus norvegicus [10] = species: Rattus norvegicus; settings: Sprague-Dawley, at 426 nmol/kg; remark: listed apart in the source
Rattus norvegicus [11] = assay: Antinociceptive activity in Sprague-Dawley rat inflammatory model assessed as paw withdrawal latency at 183 nmol/kg, sc administered post carrageenan challenge; assay type: functional, organism-based

Structure (SMILES)	ED50 (Rattus norvegicus [1])	Ki (Mu-type opioid receptor)	Ki [2]	ED50 (Rattus norvegicus [3])	fold change (FC) (Rattus norvegicus [4])	ED50 (Rattus norvegicus [5])	ED50 (Rattus norvegicus [6])	Ki [7]	Activity (Rattus norvegicus [8])	inhibition (Rattus norvegicus [9])	inhibition (Rattus norvegicus [10])	Activity (Rattus norvegicus [11])
CN1CC[C@]23c4c5ccc(O)c4O[C@H]2[C@@H](NCC(=O)OC(C)(C)C)CC[C@@]3(OCCCc2ccccc2)[C@H]1C5	0.084 µmol/kg	1.4 nM	1.26 nM	0.0635 µmol/kg	104	0.0583 µmol/kg	0.148 µmol/kg	1.01 nM				
CN1CC[C@]23c4c5ccc(O)c4O[C@@]2(C)C(=O)CC[C@@]3(OCCCc2ccccc2)[C@H]1C5			0.54 nM					0.14 nM				
CN1CC[C@]23c4c5ccc(O)c4O[C@H]2[C@H](NCC(=O)O)CC[C@@]3(OCCCc2ccccc2)[C@H]1C5									Active			
CN1CC[C@]23c4c5ccc(O)c4O[C@H]2[C@@H](O)C=C[C@H]3[C@H]1C5 [MORPHINE]	13.3 µmol/kg			6.05 µmol/kg		7.63 µmol/kg						
CN1CC[C@]23c4c5ccc(O)c4O[C@H]2[C@H](NCC(=O)OC(C)(C)C)CC[C@@]3(OCCCc2ccccc2)[C@H]1C5	0.124 µmol/kg	1.03 nM	2.02 nM	0.164 µmol/kg	66	0.0923 µmol/kg	0.189 µmol/kg	0.92 nM				
CC(C)(C)OC(=O)CN[C@@H]1CC[C@@]2(OCCCc3ccccc3)[C@H]3Cc4ccc(O)c5c4[C@@]2(CCN3CC2CC2)[C@H]1O5	0.0344 µmol/kg	1.01 nM	1.77 nM	0.0338 µmol/kg		0.0268 µmol/kg	0.056 µmol/kg	0.4 nM				
C=CC[N+]1(C)CC[C@]23c4c5ccc(O)c4O[C@H]2C(=O)CC[C@@]3(O)[C@H]1C5 (stereo partly drawn)										Active	Active	
CC(C)(C)OC(=O)CN[C@H]1CC[C@@]2(OCCCc3ccccc3)[C@H]3Cc4ccc(O)c5c4[C@@]2(CCN3CC2CC2)[C@H]1O5	0.363 µmol/kg	1.38 nM	1.49 nM	0.365 µmol/kg	17	0.348 µmol/kg	0.427 µmol/kg	1.11 nM				
Cl.Cl.O=C(O)CN[C@H]1CC[C@@]2(OCCCc3ccccc3)[C@H]3Cc4ccc(O)c5c4[C@@]2(CCN3CC2CC2)[C@H]1O5	0.433 µmol/kg	0.27 nM	0.64 nM	1.39 µmol/kg	17	0.349 µmol/kg	0.543 µmol/kg	0.33 nM				
CO[C@@]12CC[C@H](NCC(=O)O)[C@@H]3Oc4c(O)ccc5c4[C@@]31CCN(C)[C@@H]2C5	0.143 µmol/kg			0.137 µmol/kg		0.0585 µmol/kg	0.437 µmol/kg					
CN1CC[C@]23c4c5ccc(O)c4O[C@H]2[C@@H](NCC(=O)O)CC[C@@]3(OCCCc2ccccc2)[C@H]1C5									Active			
Cl.Cl.O=C(O)CN[C@@H]1CC[C@@]2(OCCCc3ccccc3)[C@H]3Cc4ccc(O)c5c4[C@@]2(CCN3CC2CC2)[C@H]1O5	0.147 µmol/kg	0.2 nM	0.65 nM	1.56 µmol/kg	41	0.183 µmol/kg		0.35 nM				
CO[C@@]12CC[C@@H](NCC(=O)O)[C@@H]3Oc4c(O)ccc5c4[C@@]31CCN(C)[C@@H]2C5	0.0433 µmol/kg			0.0508 µmol/kg		0.029 µmol/kg						Active
